# Screening data (PubChem BioAssay)
# tim10-1 inh: inhibits growth of tim10-1 mutant yeast; S. cerevisiae tim10-1 ts strain growth, BacTiter-Glo, 24 h; 330,000 compounds, 2.2% hits; inhibition, % at 20 µM; AID 463190;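 active means inhibition of at least 40%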;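 further: mutant grown at 25 °C; 0% = DMSO wells with yeast and 100% = wells holding no yeast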
# TIM10 inh: TIM10 yeast growth inhibition; inhibition, % at 10 µM; 330,000 compounds, 1.4% hits; S. cerevisiae TIM10 strain growth, BacTiter-Glo luminescence, 24 h;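 active means inhibition of 40% or more at the single tested concentration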;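 further: wild-type TIM10 isogenic control strain grown at permissive 25 °C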
# UPR XBP1 act: activators of adaptive arm of unfolded protein response (XBP1); CHO-XBP1 luciferase reporter, IRE1-XBP1 UPR activation, luminescence; percent of tunicamycin response, DMSO as zero; activation, % at 20 µM; AID 463104; 330,000 compounds, 0.33% hits;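 active means versus positive control, 20 µM dose yields 30% or more activation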;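 further: 100% = tunicamycin at 10 µg/mL and 0% = DMSO only wells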
#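 Material: CHO-XBP1 cells stably carrying IRE1-XBP1-driven luciferase reporter | Medium: F12 with 10% serum | Compound dosing: 20 µM single concentration, DMSO 1% | Incubation: Overnight seeding at 37 °C, 6 h compound treatment at 37 °C | Detection: Steady-Glo luminescence read | Read-out basis: % activation of reporter signal versus tunicamycin and DMSO controls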
# UPR CHOP act: apoptotic UPR (CHOP) activation; CHO-CHOP luciferase reporter, luminescence; percent of tunicamycin response over DMSO baseline; activation, % at 10 µM; 330,000 compounds, 0.34% hits; AID 449763;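 active means at 10 µM dose, activation of 40% or more, normalized to positive control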;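 further: 100% = tunicamycin at 10 µg/mL and 0% = DMSO alone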
#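 Test system: CHO CHOP reporter cells. Input: 500 CHO-CHOP cells per well. Medium: F12 with 10% FBS. Technique: luciferase luminescence. Measure: percent activation relative to tunicamycin control. Dosing: 10 µM compound, 0.5% DMSO. Timing: 16-18 h cell attachment, then 6 h compound exposure, 37 °C.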
# tim23-1 inh: growth inhibitors of tim23-1 mutant yeast. 330,000 compounds, 1.3% hits. S. cerevisiae tim23-1 growth, BacTiter-Glo luminescence, 24 h. inhibition, % at 20 µM. AID 463212;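 active means growth inhibition of the mutant yeast at or above 50%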;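 further: temperature-sensitive mutant grown at 25 °C; plate controls were DMSO-treated mutant yeast for no effect and medium wells lacking yeast for full effect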
# tim10-1 confirm: confirmation of tim10-1 mutant yeast growth inhibitors | AID 463213 | inhibition, % at 20 µM | 7,400 compounds, 56% hits | shares compounds with tim10-1 inh | S. cerevisiae tim10-1 ts strain growth, BacTiter-Glo, 24 h;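 active means inhibition of yeast growth at or above a set limit in either of two repeat tests at 20 µM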;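 further: tim10-1 mutant grown at permissive 25 °C to find synthetic lethal compounds; 0% = DMSO yeast wells and 100% = medium wells without yeast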
# tim10 confirm: TIM10 yeast growth inhibition, confirmed | shares compounds with TIM10 inh | S. cerevisiae tim10 strain growth, BacTiter-Glo luminescence, 24 h | inhibition, % at 10 µM | 4,600 compounds, 63% hits;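 active means inhibition of yeast growth at or above a set limit in either of two replicates at 10 µM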;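 further: this counterscreen used the strain with wild-type TIM10; 0% = yeast with DMSO and 100% = medium wells lacking yeast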
# Numbers without * were called inactive; . = no result shown. Compounds with a hit are over-represented: about 3.9% of the library has one in this group of screens.
SMILES,tim10-1 inh,TIM10 inh,UPR XBP1 act,UPR CHOP act,tim23-1 inh,tim10-1 confirm,tim10 confirm
CCOc1ccccc1NS(=O)(=O)c1ccc(-c2cnc(C3CC3)o2)cc1,34.1,-16.0,3.3,2.0,27.0,.,.
N#Cc1cc2c(nc1SCc1nc3ccccc3[nH]1)CCC2,42.1*,72.7*,-3.7,0.9,35.2,34.9*,67.0*
CCCOc1ccc(C(=O)Nc2ccc(Cl)cn2)cc1,-6.5,-14.2,-0.8,3.8,5.7,.,.
S=C(NCc1ccco1)Nc1ccc(Oc2ccccc2)cc1,45.0*,46.2*,-0.3,0.0,26.2,28.0,36.9*
C/C(=N\OCC(=O)NC12CC3CC(CC(C3)C1)C2)c1cc2ccccc2o1,45.2*,40.0*,0.7,4.1,18.9,22.4,36.5*
COC(=O)Cn1cnc2c(nnn2-c2cccc(OC)c2)c1=O,25.3,8.0,11.3,0.9,0.4,.,.
Cc1ccc(CNC(=O)CNC(=O)[C@@H]2Cc3ccccc3CN2)cc1,-10.9,0.7,-0.6,2.3,-7.8,.,.
CCOC(=O)c1c(NC(=O)COC(=O)CCOc2ccccc2C)sc(C(=O)NC)c1C,-2.3,0.6,3.2,1.8,7.5,.,.
CSc1ccccc1NC(=O)CN(C)C(=O)c1ccc(-n2cccn2)cc1,-0.2,7.2,1.2,1.4,13.3,.,.
CCOc1ccc(NC(=O)CN(C)C(=O)C(C)N2C(=O)c3ccccc3C2=O)cc1OCC (stereo not drawn),-4.2,-2.3,-3.6,1.0,-3.7,.,.
CCn1c(=S)sc2c(=O)n(-c3ccccc3)c(SC)nc21,48.4*,36.9,1.0,3.0,42.4,49.2*,.
O=[N+]([O-])CC(c1ccc(F)cc1)c1c[nH]c2ccccc12 (stereo not drawn),50.9*,43.5*,0.2,-1.1,43.9,66.3*,59.5*
CC(=O)N1CCN(C(=O)COC(=O)COc2c(C)cc(C)cc2C)CC1,-1.7,-0.6,-3.4,-2.7,-14.0,.,.
O=C(c1cccs1)N1CCN(c2ccc(Cl)cc2)CC1,3.9,-8.0,-6.5,3.7,16.6,.,.
COC(=O)N1C(=O)[C@](c2ccccc2)(C2CCCCC2)N1C(=O)OC,49.0*,43.5*,-3.9,-0.9,48.8,32.3*,39.3*
CC(C)(C)OC(=O)N[C@@H](Cc1ccccc1)c1nnc(S(=O)(=O)Cc2ccccc2)o1,72.7*,59.2*,-5.0,-10.0,47.7,55.4*,46.0*
CC(=O)Nc1ccc(C(=O)N2CCCc3ccccc32)cc1,8.1,-3.4,-0.9,0.6,4.9,.,.
Cc1ccc(CSCC(=O)N2CCN(Cc3ccc4c(c3)OCO4)CC2)cc1,56.8*,41.0*,-0.1,-2.8,38.6,40.5*,-23.8
COc1cc2c(cc1OC)C(C1C(=O)CC(C)(C)CC1=O)N(C(=O)CCl)CC2 (stereo not drawn),-2.2,-6.5,-1.6,-2.4,8.4,.,.
FC(F)(F)c1cccc(Cc2noc(CN3CCC(c4ccncc4)CC3)n2)c1,44.2*,42.1*,0.1,0.9,44.8,41.5*,43.3*
CSCC(=O)N1CCc2ccc(NC(=O)c3ccccc3Cl)cc2C1,4.9,7.3,3.1,8.8,7.6,.,.
COc1ccc(OC)c(C(=O)/C=C/c2cccnc2)c1,48.5*,42.0*,-5.5,9.3,33.3,32.3*,33.9*
Cc1c(/C=N/NC(=O)c2sc3ccccc3c2Cl)cnn1C,52.7*,43.3*,-0.8,5.2,11.3,34.0*,50.2*
Cc1nnc(C)n1/N=C/c1cc(Br)ccc1O,14.4,-3.9,-1.0,-2.6,27.3,.,.
N/C(=N\OC(=O)c1cccc(F)c1)c1cccc([N+](=O)[O-])c1,23.7,14.0,-0.9,7.1,12.0,.,.
SMILES,tim10-1 inh,TIM10 inh,UPR XBP1 act,UPR CHOP act,tim23-1 inh,tim10-1 confirm,tim10 confirm
Cn1nccc1C(=O)OCC(=O)Nc1ccccc1Cl,-3.3,-5.7,0.8,1.5,0.0,.,.
CC(=O)/C(=N\Nc1ccccc1)Sc1nnc(-c2ccccc2)n1-c1ccccc1,43.8*,46.3*,-0.1,2.5,24.8,29.4,3.5
COc1cccc(/C=N/NC(=O)c2c(C)nc3ccc(Br)cn23)c1O,41.3*,45.4*,3.2,-0.3,11.0,18.8,61.2*
CCSc1nnc(NC(=O)c2cc(C)nc3ccccc23)s1,19.2,3.5,-1.9,2.5,-3.7,.,.
O=C(Nc1ccc(-c2nc3ncccc3o2)cc1)c1ccco1,12.7,27.7,3.6,3.6,32.8,.,.
CC1CCCCC1NC(=O)COc1ccccc1C#N (stereo not drawn),17.3,5.8,0.3,0.7,20.3,.,.
Cc1cccc(-c2c(NC(=O)c3ccco3)oc3c(C)cccc3c2=O)c1,20.2,-4.4,-2.5,1.8,17.1,.,.
COc1ccc2nc(NC(=O)c3cccc(OCc4c(C)noc4C)c3)sc2c1,12.1,14.7,9.2,2.3,-8.5,.,.
C=C1CCC[C@]2(C)C[C@H]3OC(=O)C(CN(C)CC(OC)OC)[C@H]3CC12 (stereo partly drawn),42.3*,15.3,-7.2,-0.7,25.5,41.1*,.
Cc1ccc(N2C(=O)CC(Sc3ccccc3C(=O)O)C2=O)cc1C (stereo not drawn),41.9*,43.1*,-0.9,-0.6,28.2,47.2*,39.8*
O=S(=O)(Cc1ccc(Cl)cc1)NCc1ccc2c(c1)OCO2,13.9,11.4,-7.6,-0.2,26.6,.,.
Cc1onc(-c2ccccc2)c1C(=O)NC(=S)Nc1sc2c(c1C#N)CCCC2,41.8*,54.1*,0.7,0.7,40.1,27.5,33.0*
CC(C)n1c(CSCc2ccc(Cl)cc2Cl)n[nH]c1=S,49.1*,41.1*,0.3,-1.4,40.2,23.6,49.4*
COc1cc2c(cc1OC)C(c1ccc(-c3ccccc3Cl)o1)=NCC2,46.0*,45.6*,-1.8,-1.4,49.0,40.4*,47.3*
Fc1ccc(-c2ccnc3nc(N4CCN(c5ccccc5)CC4)nn23)cc1,32.6,23.4,1.9,-2.0,41.5,.,.
Cc1ccc(-c2csc3nc(SCC(=O)Nc4ccc(Cl)c(C(=O)O)c4)[nH]c(=O)c23)cc1,1.0,20.8,0.7,0.6,0.0,.,.
COc1ccccc1CCn1c(N)cc(=O)[nH]c1=O,15.3,-2.4,-3.0,0.4,14.4,.,.
COC(=O)CNC(c1ccccc1)c1cc(Br)ccc1NC(=O)CCN1CCOCC1 (stereo not drawn),51.2*,51.3*,-2.5,-1.9,33.7,41.6*,56.8*
